Results reported in ChEMBL document CHEMBL1687750, “Nonclinical pharmacokinetics of oseltamivir and oseltamivir carboxylate in the central nervous system” (Antimicrob Agents Chemother, 2009).

What was measured:
[1] = Prodrug conversion in 7 days old male rat liver S9 fractions assessed as conversion of oseltamivir to oseltamivir carboxylate; format: ADME, subcellular, S9 fraction
How it was run: (§1)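 S9 from brain or liver (rat S9 made by homogenizing tissue in ~4 ml Tris-sucrose buffer per g, supernatant after 9,000 × g at 10°C; pooled human brain and liver S9 also used), protein by bicinchoninic acid assay. Oseltamivir: triplicate, 10 μM 14C-oseltamivir final, 1.0 mg S9 protein, 100 mM Tris-HCl pH 7.4, 30 min at 37°C, quenched with TCA-acetonitrile.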

[2] = Prodrug conversion in 7 days old male rat liver S9 fractions assessed as oseltamivir carboxylate generation rate assessed per mg of protein per min; format: ADME, subcellular, S9 fraction; how it was run: as §1
[3] = Prodrug conversion in 42 days old male rat brain S9 fractions assessed as conversion of oseltamivir to oseltamivir carboxylate; format: ADME, subcellular, S9 fraction
How it was run: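 Rat brain or liver S9 (9,000 × g supernatant; 1.0 mg protein) was incubated in triplicate with 10 µM 14C-oseltamivir (final) in 100 mM Tris-HCl pH 7.4 for 30 min at 37°C. Reactions were quenched with TCA-acetonitrile, and the fraction converted to OC was measured by radioflow HPLC with fractionation. Rate was calculated as (pmol/ml substrate × fraction hydrolyzed)/(mg protein/ml × time), minus the no-protein background.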

Brain = experiment: Cmax in perfused Sprague-Dawley rat brain assessed as active metabolite oseltamivir carboxylate level at 30 mg/kg, iv; format: ADME, organism-based; parameters: dose 30 mg/kg, route intravenous; conditions: in vivo
How it was run: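 Nonfasted adult rats received 30 mg/kg in aqueous 0.9% NaCl (pH 4.0) by slow tail-vein injection over 20–30 s. Groups were sampled at 5 min and 0.25, 0.5, 1, 2, 4 and 8 h, with 4–5 rats per time point, under terminal isoflurane. Blood was taken by heart puncture and CSF from the cisterna magna. Brains were homogenized either unperfused or after transcardial saline perfusion. Samples were assayed by LC-MS/MS, and pooled composite data were analyzed noncompartmentally.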

Row | Activity [1] [%] | Activity [2] [pmol/s] | Activity [3] [%] | Cmax (Brain) [ng/g] | Compound
1 | 0.1 | 0.33 | 0.16 |  | CCOC(=O)C1=C[C@@H](OC(CC)CC)[C@H](NC(C)=O)[C@@H](N)C1 [OSELTAMIVIR]
2 |  |  |  | 75.5 | CCC(CC)O[C@@H]1C=C(C(=O)O)C[C@H](N)[C@H]1NC(C)=O [OSELTAMIVIR CARBOXYLATE]
